Values after ≈ are worked out from the molar mass of the structure shown. Active and inactive are the calls of the source. The rule behind the calls is not given here.
Key:
Mycobacterium kansasii [1] = experiment: Antimycobacterial activity against Mycobacterium kansasii My 235/80 after 21 days; type: functional; details: My 235/80, 504 h
In short: (§1)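 Micromethod MIC in Šula's semisynthetic medium at 37 °C. Compounds added in DMSO at 1000 down to 0.032 µmol/L. Isoniazid standard in sterile water at 0.5–250 µmol/L. Inocula: H37Rv 10^3, M. avium 10^5, M. kansasii 10^4. Read at 14 and 21 d, plus 7 d for M. kansasii.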

[2] = system: Mycobacterium tuberculosis; experiment: Antimycobacterial activity against Mycobacterium tuberculosis H37Rv My 331/88 after 14 days; type: functional; details: H37Rv My 331/88, 336 h; in short: as §1
Candida albicans [3] = experiment: Antifungal activity against Candida albicans ATCC 44859 after 48 hrs by broth microdilution method; type: functional; details: ATCC 44859, 48 h
In short: (§2)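 Broth microdilution in RPMI 1640 with glutamine, fluconazole as reference. For yeasts, MIC is ≥80% growth reduction (IC80) versus control. For filamentous fungi, the value is expressed as IC50. Readings at 24 and 48 h.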

Mycobacterium avium [4] = experiment: Antimycobacterial activity against isoniazid, rifampicin, ethambutol and ofloxacin-resistant Mycobacterium avium My 330/88 after 21 days; type: functional; details: My 330/88, 504 h; in short: as §1
Lichtheimia corymbifera [5] = experiment: Antifungal activity against Absidia corymbifera 272 after 48 hrs by broth microdilution method; type: functional; details: Lichtheimia corymbifera, 272, 48 h; in short: as §2
Mycobacterium kansasii [6] = experiment: Antimycobacterial activity against Mycobacterium kansasii 6509/96 after 14 days; type: functional; details: 6509/96, 336 h; in short: as §1
Escherichia coli = experiment: Antibacterial activity against Escherichia coli CCM 4517 at 500 micromol/L after 24 to 48 hrs by broth microdilution method; type: functional, organism-based
In short: (§3)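 Broth microdilution in Mueller–Hinton broth, compounds dissolved in DMSO, tested over a dilution series from 500 downward. MIC taken as ≥95% growth reduction (IC95) versus drug-free control. Benzylpenicillin comparator. Readings at 24 and 48 h.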

Staphylococcus aureus [7] = experiment: Antibacterial activity against Staphylococcus aureus CCM 4516/08 after 48 hrs by broth microdilution method; type: functional; details: CCM 4516/08, 48 h; in short: as §3
Mycobacterium avium [8] = experiment: Antimycobacterial activity against isoniazid, rifampicin, ethambutol and ofloxacin-resistant Mycobacterium avium My 330/88 after 14 days; type: functional; details: My 330/88, 336 h; in short: as §1
Klebsiella pneumoniae [9] = experiment: Antibacterial activity against ESBL-positive Klebsiella pneumoniae J 14368/08 at 500 micromol/L after 24 to 48 hrs by broth microdilution method; type: functional, organism-based; in short: as §3
Pichia kudriavzevii [10] = experiment: Antifungal activity against Candida krusei E28 after 24 hrs by broth microdilution method; type: functional; details: E28, 24 h; in short: as §2
Aspergillus fumigatus [11] = experiment: Antifungal activity against Aspergillus fumigatus 231 after 24 hrs by broth microdilution method; type: functional; details: Aspergillus fumigatus, 231, 24 h; in short: as §2
[12] = system: Staphylococcus epidermidis; experiment: Antibacterial activity against Staphylococcus epidermidis H 6966/08 after 24 hrs by broth microdilution method; type: functional; details: H 6966/08, 24 h; in short: as §3
Mycobacterium kansasii [13] = experiment: Antimycobacterial activity against Mycobacterium kansasii 6509/96 after 7 days; type: functional; details: 6509/96, 168 h; in short: as §1
Enterococcus sp. = experiment: Antibacterial activity against Enterococcus sp. J 14365/08 at 500 micromol/L after 24 to 48 hrs by broth microdilution method; type: functional, organism-based; in short: as §3
[14] = system: Staphylococcus epidermidis; experiment: Antibacterial activity against Staphylococcus epidermidis H 6966/08 after 48 hrs by broth microdilution method; type: functional; details: H 6966/08, 48 h; in short: as §3
Trichosporon asahii [15] = experiment: Antifungal activity against Trichosporon asahii 1188 after 24 hrs by broth microdilution method; type: functional; details: Trichosporon asahii, 1188, 24 h; in short: as §2
HepG2 = experiment: Cytotoxicity against human HepG2 cells after 24 hrs by CellTiter assay; type: cell-based; details: HepG2, 24 h
In short: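 HepG2 cells (passage 27–33) in MEM with 10% FBS, L-glutamine and NEAA, seeded at 1×10^4 per well. Treated next day with compounds at 0.1–100 µM (or 0.1–25 µmol/L), triplicates, <1% DMSO, for 24 h at 37 °C, 5% CO2. MTS reagent added for 2 h, absorbance read at 490 nm. IC50 taken against untreated (100%) and 10% DMSO (0%) controls.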

[16] = system: Trichophyton mentagrophytes; experiment: Antifungal activity against Trichophyton mentagrophytes 445 after 72 hrs by broth microdilution method; type: functional; details: Trichophyton mentagrophytes, 445, 72 h
In short: (§4)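 Filamentous dermatophyte tested by broth microdilution in RPMI 1640 with glutamine, fluconazole as reference. Value expressed as IC50 relative to growth control. Read at 72 and 120 h.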

Candida albicans [17] = experiment: Antifungal activity against Candida albicans ATCC 44859 after 24 hrs by broth microdilution method; type: functional; details: ATCC 44859, 24 h; in short: as §2
Trichosporon asahii [18] = experiment: Antifungal activity against Trichosporon asahii 1188 after 48 hrs by broth microdilution method; type: functional; details: Trichosporon asahii, 1188, 48 h; in short: as §2
Staphylococcus aureus [19] = experiment: Antibacterial activity against methicillin-resistant Staphylococcus aureus H 5996/08 after 24 hrs by broth microdilution method; type: functional; details: H 5996/08, 24 h; in short: as §3
Mycobacterium kansasii [20] = experiment: Antimycobacterial activity against Mycobacterium kansasii 6509/96 after 21 days; type: functional; details: 6509/96, 504 h; in short: as §1
Mycobacterium kansasii [21] = experiment: Antimycobacterial activity against Mycobacterium kansasii My 235/80 after 7 days; type: functional; details: My 235/80, 168 h; in short: as §1
Klebsiella pneumoniae [22] = experiment: Antibacterial activity against Klebsiella pneumoniae D 11750/08 at 500 micromol/L after 24 to 48 hrs by broth microdilution method; type: functional, organism-based; in short: as §3
Staphylococcus aureus [23] = experiment: Antibacterial activity against methicillin-resistant Staphylococcus aureus H 5996/08 after 48 hrs by broth microdilution method; type: functional; details: H 5996/08, 48 h; in short: as §3
Nakaseomyces glabratus = experiment: Antifungal activity against Candida glabrata 20/I at 500 micromol/L after 24 to 48 hrs by broth microdilution method; type: functional, organism-based; in short: as §2
Pseudomonas aeruginosa = experiment: Antibacterial activity against Pseudomonas aeruginosa CCM 1961 at 500 micromol/L after 24 to 48 hrs by broth microdilution method; type: functional, organism-based; in short: as §3
Mycobacterium kansasii [24] = experiment: Antimycobacterial activity against Mycobacterium kansasii My 235/80 after 14 days; type: functional; details: My 235/80, 336 h; in short: as §1
[25] = system: Trichophyton mentagrophytes; experiment: Antifungal activity against Trichophyton mentagrophytes 445 after 120 hrs by broth microdilution method; type: functional; details: Trichophyton mentagrophytes, 445, 120 h; in short: as §4
[26] = system: Mycobacterium tuberculosis; experiment: Antimycobacterial activity against Mycobacterium tuberculosis H37Rv My 331/88 after 21 days; type: functional; details: H37Rv My 331/88, 504 h; in short: as §1
Pichia kudriavzevii [27] = experiment: Antifungal activity against Candida krusei E28 after 48 hrs by broth microdilution method; type: functional; details: E28, 48 h; in short: as §2
Candida tropicalis = experiment: Antifungal activity against Candida tropicalis 156 at 500 micromol/L after 24 to 48 hrs by broth microdilution method; type: functional, organism-based; in short: as §2
Aspergillus fumigatus [28] = experiment: Antifungal activity against Aspergillus fumigatus 231 after 48 hrs by broth microdilution method; type: functional; details: Aspergillus fumigatus, 231, 48 h; in short: as §2
Staphylococcus aureus [29] = experiment: Antibacterial activity against Staphylococcus aureus CCM 4516/08 after 24 hrs by broth microdilution method; type: functional; details: CCM 4516/08, 24 h; in short: as §3
Lichtheimia corymbifera [30] = experiment: Antifungal activity against Absidia corymbifera 272 after 24 hrs by broth microdilution method; type: functional; details: Lichtheimia corymbifera, 272, 24 h; in short: as §2

Structure (SMILES)	MIC (Mycobacterium kansasii [1]) [µM]	MIC [2] [µM]	MIC80 (Candida albicans [3]) [µM]	MIC (Mycobacterium avium [4]) [µM]	MIC50 (Lichtheimia corymbifera [5]) [µM]	MIC (Mycobacterium kansasii [6]) [µM]	Activity (Escherichia coli)	MIC95 (Staphylococcus aureus [7]) [µM]	MIC (Mycobacterium avium [8]) [µM]	Activity (Klebsiella pneumoniae [9])	MIC80 (Pichia kudriavzevii [10]) [µM]	MIC50 (Aspergillus fumigatus [11]) [µM]	MIC95 [12] [µM]	MIC (Mycobacterium kansasii [13]) [µM]	Activity (Enterococcus sp.)	MIC95 [14] [µM]	MIC80 (Trichosporon asahii [15]) [µM]	IC50 (HepG2) [µM]	MIC50 [16] [µM]	MIC80 (Candida albicans [17]) [µM]	other results
CCOP(=O)(OCC)Oc1ccc(Cl)cc1C(=O)Nc1ccc(Cl)cc1	8 (≈ 3.35 µg/mL)	4 (≈ 1.67 µg/mL)	> 500	8 (≈ 3.35 µg/mL)	> 500	8 (≈ 3.35 µg/mL)	inactive	125 (≈ 52.3 µg/mL)	8 (≈ 3.35 µg/mL)	inactive	> 500	> 500	125 (≈ 52.3 µg/mL)	8 (≈ 3.35 µg/mL)	inactive	250 (≈ 105 µg/mL)	> 500	13	500 (≈ 209 µg/mL)	> 500	MIC80 (Trichosporon asahii [18]): > 500 µM; MIC95 (Staphylococcus aureus [19]): 125 µM (≈ 52.3 µg/mL); MIC (Mycobacterium kansasii [20]): 8 µM (≈ 3.35 µg/mL); MIC (Mycobacterium kansasii [21]): 8 µM (≈ 3.35 µg/mL); Activity (Klebsiella pneumoniae [22]): inactive; MIC95 (Staphylococcus aureus [23]): 250 µM (≈ 105 µg/mL); Activity (Nakaseomyces glabratus): inactive; Activity (Pseudomonas aeruginosa): inactive; MIC (Mycobacterium kansasii [24]): 8 µM (≈ 3.35 µg/mL); MIC50 [25]: 500 µM (≈ 209 µg/mL); MIC [26]: 4 µM (≈ 1.67 µg/mL); MIC80 (Pichia kudriavzevii [27]): > 500 µM; Activity (Candida tropicalis): inactive; MIC50 (Aspergillus fumigatus [28]): > 500 µM; MIC95 (Staphylococcus aureus [29]): 62.5 µM (≈ 26.1 µg/mL); MIC50 (Lichtheimia corymbifera [30]): > 500 µM
CCOP(=O)(OCC)Oc1cc(Cl)ccc1C(=O)Nc1ccc(Cl)cc1	8 (≈ 3.35 µg/mL)	4 (≈ 1.67 µg/mL)	> 500	8 (≈ 3.35 µg/mL)	> 500	8 (≈ 3.35 µg/mL)	inactive	250 (≈ 105 µg/mL)	8 (≈ 3.35 µg/mL)	inactive	> 500	> 500	250 (≈ 105 µg/mL)	4 (≈ 1.67 µg/mL)	inactive	500 (≈ 209 µg/mL)	> 500	5.6	500 (≈ 209 µg/mL)	> 500	MIC80 (Trichosporon asahii [18]): > 500 µM; MIC95 (Staphylococcus aureus [19]): 500 µM (≈ 209 µg/mL); MIC (Mycobacterium kansasii [20]): 8 µM (≈ 3.35 µg/mL); MIC (Mycobacterium kansasii [21]): 4 µM (≈ 1.67 µg/mL); Activity (Klebsiella pneumoniae [22]): inactive; MIC95 (Staphylococcus aureus [23]): > 500 µM; Activity (Nakaseomyces glabratus): inactive; Activity (Pseudomonas aeruginosa): inactive; MIC (Mycobacterium kansasii [24]): 4 µM (≈ 1.67 µg/mL); MIC50 [25]: 500 µM (≈ 209 µg/mL); MIC [26]: 4 µM (≈ 1.67 µg/mL); MIC80 (Pichia kudriavzevii [27]): > 500 µM; Activity (Candida tropicalis): inactive; MIC50 (Aspergillus fumigatus [28]): > 500 µM; MIC95 (Staphylococcus aureus [29]): 125 µM (≈ 52.3 µg/mL); MIC50 (Lichtheimia corymbifera [30]): > 500 µM
CCOP(=O)(OCC)Oc1ccc(Cl)cc1C(=O)Nc1ccc(C(F)(F)F)cc1	2 (≈ 0.904 µg/mL)	1 (≈ 0.452 µg/mL)	> 250	4 (≈ 1.81 µg/mL)	> 250	2 (≈ 0.904 µg/mL)	inactive	31.2 (≈ 14.1 µg/mL)	4 (≈ 1.81 µg/mL)	inactive	125 (≈ 56.5 µg/mL)	> 250	31.2 (≈ 14.1 µg/mL)	2 (≈ 0.904 µg/mL)	inactive	31.2 (≈ 14.1 µg/mL)	125 (≈ 56.5 µg/mL)	2.33	31.2 (≈ 14.1 µg/mL)	125 (≈ 56.5 µg/mL)	MIC80 (Trichosporon asahii [18]): 250 µM (≈ 113 µg/mL); MIC95 (Staphylococcus aureus [19]): 62.5 µM (≈ 28.2 µg/mL); MIC (Mycobacterium kansasii [20]): 2 µM (≈ 0.904 µg/mL); MIC (Mycobacterium kansasii [21]): 1 µM (≈ 0.452 µg/mL); Activity (Klebsiella pneumoniae [22]): inactive; MIC95 (Staphylococcus aureus [23]): 62.5 µM (≈ 28.2 µg/mL); Activity (Nakaseomyces glabratus): inactive; Activity (Pseudomonas aeruginosa): inactive; MIC (Mycobacterium kansasii [24]): 2 µM (≈ 0.904 µg/mL); MIC50 [25]: 31.2 µM (≈ 14.1 µg/mL); MIC [26]: 1 µM (≈ 0.452 µg/mL); MIC80 (Pichia kudriavzevii [27]): > 250 µM; Activity (Candida tropicalis): inactive; MIC50 (Aspergillus fumigatus [28]): > 250 µM; MIC95 (Staphylococcus aureus [29]): 31.2 µM (≈ 14.1 µg/mL); MIC50 (Lichtheimia corymbifera [30]): > 250 µM
